Series [1] concerns PC-3. Nature of the series: Antiproliferative activity against human PC3 cells after 96 hrs by MTT assay. The format is functional, cell-based. The conditions noted are these: PC-3, 96 h. A digest of the protocol: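 PC3 prostate cancer cells grown in medium with 10% lipid-reduced serum, a condition in which growth depends on de novo lipogenesis, in the presence of inhibitor. Antiproliferative IC50 reported as the mean of at least two separate runs.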
For orientation: Tetrazolium dyes change colour on reduction, which living cells bring about.

A short description of series [2]: Stability in mouse liver microsomes assessed as compound remaining after 30 mins. As to conditions: read-out: Stability. The format is ADME, Microsome. The gist of the method: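 Mouse liver microsomes, 30-min incubation. Result expressed as percent of parent remaining.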
Series [3] can be described thus: Kinetic solubility of compound at pH 7.4. The format is physicochemical. As to conditions: buffer, read-out: Kinetic_solubility. The gist of the method:
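Kinetic solubility measured at pH 7.4.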

For series [4], the target named is T1, Fatty acid synthase (Homo sapiens, UniProt P49327). Kind of series: Inhibition of FASN in human BT474 cells preincubated for 1 hr followed by [14C]-acetate addition and measured after 4 hrs by scintillation counting assay. The format is cell-based. A digest of the protocol:
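BT474 breast cancer cells given 14C-acetate, which cellular FASN incorporates via acetyl-CoA into newly made radiolabeled palmitate. IC50 for blocking this incorporation is the mean of at least two separate runs.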

For series [5], the target named is T1, Fatty acid synthase. Nature of the series: Inhibition of full length recombinant human FASN using acetyl-CoA/malonyl-CoA as substrate preincubated for 60 mins followed by substrate addition and measured after 90 mins in presence of NADPH. A digest of the protocol:
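Full-length recombinant human FASN. CoA released is detected as a fluorescent conjugate with the coumarin maleimide CPM. IC50 is the mean of at least two separate runs.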

The nature of series [6]: AUC (0 to 8 hrs) in Balb/c nude mouse at 5 mg/kg, po. It counts as ADME, organism-based. More on the design: time < 8 hr, dose 5 mg/kg, route oral. As to conditions: in vivo. A digest of the protocol:
(§1)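 Female Balb/c nude mice (n=6) dosed orally at 5 mg/kg in PEG400/ethanol (9:1). Exposure measured over 8 h, giving Tmax, Cmax, AUC0-8h and %F.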

Series [7] deals with MV4-11. Kind of series: Antitumor activity against human MV4-11 cells xenografted in Harlan nude mouse assessed as tumor growth inhibition at 50 mg/kg, po administered twice daily for 16 days and measured 4 hrs post last dose. The format is functional. As to conditions: MV4-11, po, read-out: TGI. A digest of the protocol:
(§2)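 Mice carrying subcutaneous MV-411 xenografts were randomized at […] tumor size into four groups (n=4). Groups received vehicle (PEG400/ethanol 9:1 v/v) or 5, 25 or 50 mg/kg twice daily. Tumors were taken 4 h after the last dose for malonyl-CoA measurement by LC-MS (one-way ANOVA vs vehicle). Tumor growth inhibition was assessed vs vehicle after 16 days.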
A general note: A xenograft is tissue or cells of one species grown in another, often human tumour cells in immunodeficient mice.

The nature of series [8]: Oral bioavailability in Balb/c nude mouse at 5 mg/kg. It counts as ADME, organism-based. As to conditions: in vivo. The gist of the method: as §1
Series [9] can be described thus: AUC in mouse at mg/kg, po. As to conditions: in vivo. More on the design: concentration or dose not given beside the values. It counts as ADME, organism-based. The gist of the method: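 Mouse oral PK study at 5 mg/kg p.o., with plasma exposure taken as AUC0-8h.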
A short description of series [10]: AUC (0 to 24 hrs) in Sprague-Dawley rat at 5 mg/kg, po. More on the design: dose 5 mg/kg, time < 24 hr, route oral. The conditions noted are these: in vivo. The format is ADME, organism-based. A digest of the protocol:
(§3)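 Male Sprague-Dawley rats (n=3) given a single oral 5 mg/kg dose in PEG400/ethanol (9:1). Plasma followed over 24 h to give Tmax, Cmax, AUC0-24h and oral bioavailability (%F).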

A short description of series [11]: Oral bioavailability in Sprague-Dawley rat at 5 mg/kg. As to conditions: in vivo. The format is ADME, organism-based. A digest of the protocol: as §3
Series [12] in a line: Cmax in Balb/c nude mouse at 5 mg/kg, po. On the set-up: dose 5 mg/kg, route oral. It counts as ADME, organism-based. As to conditions: in vivo. A digest of the protocol: as §1
Series [13] is described as follows: Stability in mouse liver S9 fraction after 1 hr. It counts as ADME, subcellular. As to conditions: read-out: Stability.
For series [14], the system named is MV4-11. Kind of series: Antitumor activity against human MV4-11 cells xenografted in Harlan nude mouse assessed as tumor growth inhibition at 25 mg/kg, po administered twice daily for 16 days and measured 4 hrs post last dose. It counts as functional. As to conditions: MV4-11, po, read-out: TGI. A digest of the protocol:
as §2

A short description of series [15]: Toxicity in Balb/c nude mouse at 5 mg/kg, po administered as single dose. The format is organism-based. As to conditions: in vivo. The gist of the method:
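Female Balb/c nude mice observed for acute toxicity after a single oral 5 mg/kg dose.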

For series [16], the system named is Mus musculus. Nature of the series: In vivo inhibition of FASN in Harlan nude mouse xenografted with human MV411 cells assessed as increase in malonyl-CoA levels in tumors administered orally twice daily for 16 days and measured 4 hrs post last dose by LC-MS analysis. It counts as functional, organism-based. A digest of the protocol:
as §2

The nature of series [17]: Cmax in Sprague-Dawley rat at 5 mg/kg, po. It counts as ADME, organism-based. On the set-up: dose 5 mg/kg, route oral. As to conditions: in vivo. A digest of the protocol: as §3
Series [18] can be described thus: Tmax in Sprague-Dawley rat at 5 mg/kg, po. The format is ADME, organism-based. As to conditions: in vivo. A digest of the protocol: as §3
In series [19] the test system is MV4-11. Kind of series: Antiproliferative activity against human MV4-11 cells after 96 hrs by CellTiter-Glo reagent-based assay. The format is functional, cell-based. As to conditions: MV4-11, 96 h. A digest of the protocol:
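Antiproliferative activity measured in MV-411 cells. IC50 reported as the mean of at least two separate assay runs.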
(In general: Cellular ATP, detected with luciferase, serves as a proxy for viable cell number.)

Series [20] is described as follows: Stability in mouse hepatocytes after 1 hr. The format is ADME, cell-based, Hepatocyte. The conditions noted are these: read-out: Stability.
Series [21] can be described thus: Tmax in Balb/c nude mouse at 5 mg/kg, po. The format is ADME, organism-based. As to conditions: in vivo. A digest of the protocol: as §1

pIC50: −log10 of the molar value. Converted amounts (≈) assume the structure as drawn. Some results are limits rather than exact numbers.

T1 sequence (P49327 whole entry): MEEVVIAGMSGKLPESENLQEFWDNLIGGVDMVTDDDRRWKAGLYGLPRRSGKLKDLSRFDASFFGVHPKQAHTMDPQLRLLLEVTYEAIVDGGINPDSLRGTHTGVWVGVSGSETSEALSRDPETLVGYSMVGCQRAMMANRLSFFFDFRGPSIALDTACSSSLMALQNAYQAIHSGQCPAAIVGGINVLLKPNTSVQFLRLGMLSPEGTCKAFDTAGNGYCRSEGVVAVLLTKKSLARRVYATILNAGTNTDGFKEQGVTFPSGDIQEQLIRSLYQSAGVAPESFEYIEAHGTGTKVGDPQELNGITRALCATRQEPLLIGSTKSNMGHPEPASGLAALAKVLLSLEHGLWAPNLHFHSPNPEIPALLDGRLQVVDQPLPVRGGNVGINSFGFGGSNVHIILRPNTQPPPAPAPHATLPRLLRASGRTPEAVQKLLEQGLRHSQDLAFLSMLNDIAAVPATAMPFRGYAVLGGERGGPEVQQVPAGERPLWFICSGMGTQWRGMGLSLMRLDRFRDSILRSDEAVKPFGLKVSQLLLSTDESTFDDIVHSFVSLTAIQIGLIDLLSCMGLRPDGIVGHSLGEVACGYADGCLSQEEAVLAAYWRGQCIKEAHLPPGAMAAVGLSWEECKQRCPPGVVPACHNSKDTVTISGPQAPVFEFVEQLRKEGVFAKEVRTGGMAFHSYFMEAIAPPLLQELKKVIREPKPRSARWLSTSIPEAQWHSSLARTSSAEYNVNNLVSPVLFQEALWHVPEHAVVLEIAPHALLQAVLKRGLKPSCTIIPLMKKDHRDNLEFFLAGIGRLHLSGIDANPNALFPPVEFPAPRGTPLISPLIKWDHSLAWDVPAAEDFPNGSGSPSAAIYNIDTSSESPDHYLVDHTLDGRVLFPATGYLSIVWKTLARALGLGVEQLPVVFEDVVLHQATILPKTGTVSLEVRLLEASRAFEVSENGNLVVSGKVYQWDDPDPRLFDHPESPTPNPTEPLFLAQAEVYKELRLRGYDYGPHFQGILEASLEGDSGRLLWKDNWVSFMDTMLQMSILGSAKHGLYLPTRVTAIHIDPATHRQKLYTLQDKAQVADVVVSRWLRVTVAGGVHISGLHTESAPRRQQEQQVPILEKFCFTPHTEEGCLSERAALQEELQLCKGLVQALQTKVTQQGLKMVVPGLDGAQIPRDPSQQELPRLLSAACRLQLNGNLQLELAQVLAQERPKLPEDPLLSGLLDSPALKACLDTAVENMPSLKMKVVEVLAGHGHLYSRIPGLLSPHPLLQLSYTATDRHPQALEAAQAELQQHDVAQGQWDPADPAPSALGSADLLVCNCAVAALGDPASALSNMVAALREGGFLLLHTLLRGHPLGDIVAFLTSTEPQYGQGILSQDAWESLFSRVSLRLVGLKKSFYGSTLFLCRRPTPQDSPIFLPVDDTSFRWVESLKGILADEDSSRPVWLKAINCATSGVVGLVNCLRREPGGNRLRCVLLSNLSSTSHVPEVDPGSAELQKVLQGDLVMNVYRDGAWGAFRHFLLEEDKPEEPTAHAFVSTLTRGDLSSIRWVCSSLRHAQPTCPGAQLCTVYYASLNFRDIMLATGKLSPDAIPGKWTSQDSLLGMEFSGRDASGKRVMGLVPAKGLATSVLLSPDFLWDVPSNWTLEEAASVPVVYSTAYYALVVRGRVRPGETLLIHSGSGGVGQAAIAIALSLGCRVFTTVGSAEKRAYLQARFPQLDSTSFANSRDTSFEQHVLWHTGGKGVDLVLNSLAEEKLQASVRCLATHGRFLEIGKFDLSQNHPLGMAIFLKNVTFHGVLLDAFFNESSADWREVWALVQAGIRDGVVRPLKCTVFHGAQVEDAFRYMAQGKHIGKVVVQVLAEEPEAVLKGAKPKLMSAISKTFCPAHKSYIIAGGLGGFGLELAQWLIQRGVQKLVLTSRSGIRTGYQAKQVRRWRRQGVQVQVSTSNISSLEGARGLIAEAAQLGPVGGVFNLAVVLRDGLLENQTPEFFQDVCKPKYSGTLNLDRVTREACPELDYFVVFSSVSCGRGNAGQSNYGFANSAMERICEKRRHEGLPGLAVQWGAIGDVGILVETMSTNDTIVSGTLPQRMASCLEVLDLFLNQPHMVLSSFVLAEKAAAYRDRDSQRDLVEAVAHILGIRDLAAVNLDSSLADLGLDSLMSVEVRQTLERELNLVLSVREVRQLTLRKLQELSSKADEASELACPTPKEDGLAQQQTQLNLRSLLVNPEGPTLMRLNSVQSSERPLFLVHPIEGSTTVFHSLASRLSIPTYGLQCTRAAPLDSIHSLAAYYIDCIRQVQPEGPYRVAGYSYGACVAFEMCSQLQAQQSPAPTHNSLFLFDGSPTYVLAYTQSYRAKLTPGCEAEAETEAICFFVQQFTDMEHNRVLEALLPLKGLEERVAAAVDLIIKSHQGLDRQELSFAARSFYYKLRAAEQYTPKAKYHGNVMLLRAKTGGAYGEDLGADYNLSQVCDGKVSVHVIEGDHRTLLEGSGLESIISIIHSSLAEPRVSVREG

As usually defined, the pIC50 is −log10 of the IC50, conventionally taken in molar units. As for `O=C(c1ccc(-c2ccc3scnc3c2)cc1)N1CCN(C(=O)C2(O)CC2)CC1`, the pIC50 in series [1] was 7.77; in [4] it was 7.96; in [5], 7.49. For the same molecule, in series [2], the remaining at 0.5 h was found to be 88%. In addition, in series [3], the solubility kinetic is 95 µM (≈ 38.7 µg/mL).
With `Cn1c(-c2ccc(C(=O)N3CCN(C(=O)C4(O)CC4)CC3)cc2)cc2ccccc21`, the results for the pIC50 in [1], in series [4] and in series [5] were 7.60, 7.15 and 7.48, respectively. Besides, the remaining at 0.5 h in [2] turned out to be 83%. Besides, in series [3], the solubility kinetic turned out to be 0.3 µM (≈ 0.121 µg/mL).
For the molecule `O=C(c1ccc(-c2ccc3ccccc3n2)cc1)N1CCN(C(=O)C2(O)CC2)CC1`, the pIC50 in series [1] was 8.70; in [4], 7.00; in series [5], 7.49. Moreover, the remaining at 0.5 h in [2] was determined as 79%. Also, in series [3], the solubility kinetic amounted to 71 µM (≈ 28.5 µg/mL).
With `O=C(c1ccc(-c2ccccc2)cc1)N1CCN(C(=O)[C@@H]2CCCO2)CC1`, the remaining at 0.5 h in series [2] worked out at 65%. In series [5], the pIC50 was at most 4.30.
In the case of `O=C(c1ccc(-c2cc(Cl)ccc2F)cc1)N1CCN(C(=O)C2(O)CC2)CC1`, the pIC50 in series [1] is 6.86; in series [4] it was 6.80; in [5] it was 6.96. Moreover, the remaining at 0.5 h in series [2] was 66%. In addition, in series [3], the solubility kinetic is 43 µM (≈ 17.3 µg/mL).
In the case of `O=C(c1ccc(-c2ccccc2)cc1)N1CCN(C(=O)C2(O)CCCC2)CC1`, in series [5], the pIC50 is below 4.30.
Broadly, the AUC(0-t) is the area under the concentration-time curve up to a stated or last time point. Broadly, the bioavailability is dose-corrected exposure relative to a reference, in per cent. Usually AUC stands for the area under the concentration-time curve, a measure of exposure. The term Cmax denotes the peak of the concentration-time curve. The term Tmax denotes the time from dosing to the highest level. As for `O=C(c1ccc(-c2nc3ccc(F)cc3o2)cc1)N1CCN(C(=O)C2(O)CC2)CC1`, the pIC50 was 7.33 in [1], 7.05 in series [4], 7.59 in series [19] and 6.67 in series [5]. Moreover, the remaining at 0.5 h in series [2] was found to be 100%. The molecule further came in with an AUC(0-t) at 8 h in [6] of 46 µM·h. For the same molecule, the inhibition in vivo at 50 mg/kg in series [7] was 50%. Moreover, the bioavailability in series [8] came to 95%; in series [11], 84%. In series [9], this molecule registered an AUC of 46 µM·h. The same molecule displayed an AUC(0-t) at 24 h in [10] of 440 µM·h. For the same molecule, in [3], the solubility kinetic turned out to be 39 µM (≈ 16 µg/mL). The Cmax in series [12] was found to be 8.4 µM; in series [17], 33 µM. Besides, the values for the remaining at 1 h in [13] and in [20] were 83% and 97%, respectively. Moreover, the inhibition in vivo at 25 mg/kg in series [14] turned out to be 32%. The Activity result in series [15] was “Non-Toxic”. Further, the inhibition result in [16] is “Dose-dependent effect”. Further, the Tmax in [18] came out at 3 h; in series [21], 2 h.
Regarding `O=C(c1ccc(-c2ccccc2)cc1)N1CCN(C(=O)C2(O)CCC2)CC1`, the remaining at 0.5 h in [2] was determined as 85%. The pIC50 in series [5] is 5.74.
On to `O=C(c1ccc(-c2nc3ccccc3s2)cc1)N1CCN(C(=O)C2(O)CC2)CC1`, for which the pIC50 in [1] was 6.67; in series [4], 7.17; in [5], 7.24. In series [2], the remaining at 0.5 h came out at 84%. For the same molecule, the solubility kinetic in [3] amounted to 18 µM (≈ 7.33 µg/mL).
`O=C(c1ccc(-c2cnc3cccnc3c2)cc1)N1CCN(C(=O)C2(O)CC2)CC1`: the remaining at 0.5 h in series [2] was determined as 89%. Further, the solubility kinetic in series [3] is 95 µM (≈ 38.2 µg/mL). Moreover, the pIC50 was below 3.90 in [4] and below 5.30 in [5].
With `O=C(c1ccc(-c2ccc3cnccc3c2)cc1)N1CCN(C(=O)C2(O)CC2)CC1`, the figures for the pIC50 in series [1], in series [4] and in series [5] were 7.89, 7.96 and 7.89, respectively. Moreover, the remaining at 0.5 h in series [2] turned out to be 45%. The AUC in series [9] came to 0.1 µM·h. Moreover, the solubility kinetic in [3] stood at 77 µM (≈ 30.9 µg/mL). For the same molecule, the figures for the remaining at 1 h in series [13] and in series [20] were 0% and 1%, respectively.
Consider `O=C(c1ccc(-c2ccccc2)cc1)N1CCN(C(=O)C2CCCC2)CC1`, for which, in series [5], the pIC50 was below 4.30.
Regarding `O=C(c1ccc(-c2nc3cc(F)ccc3o2)cc1)N1CCN(C(=O)C2(O)CC2)CC1`, the pIC50 was 7.28 in [1], 7.21 in [4] and 6.72 in series [5]. In addition, the remaining at 0.5 h in [2] was found to be 93%. Besides, the solubility kinetic in series [3] amounted to 30 µM (≈ 12.3 µg/mL). Besides, in [15], the Activity entry is listed as “Toxic”.
On to `Cn1ncc2ccc(-c3ccc(C(=O)N4CCN(C(=O)C5(O)CC5)CC4)cc3)cc21`, for which the pIC50 in [1] was 7.92; in series [5], 7.59. The remaining at 0.5 h in [2] stood at 89%. The AUC in series [9] was 9.8 µM·h. Moreover, in [3], the solubility kinetic turned out to be 79 µM (≈ 32 µg/mL). In addition, the values for the remaining at 1 h in series [13] and in series [20] were 75% and 77%, respectively.

Source of the values: ChEMBL document CHEMBL4400560, “Discovery and optimization of novel piperazines as potent inhibitors of fatty acid synthase (FASN)” (Bioorg Med Chem Lett, 2019).
